{
  "source": "ChEMBL document CHEMBL4020828",
  "about": "“Design and Syntheses of Highly Potent Teixobactin Analogues against Staphylococcus aureus, Methicillin-Resistant Staphylococcus aureus (MRSA), and Vancomycin-Resistant Enterococci (VRE) in Vitro and in Vivo” (J Med Chem, 2018)",
  "format_in_all_cases": "functional",
  "key": {"Staphylococcus aureus [1]": {"test_system": "Staphylococcus aureus", "assay": "Antibacterial activity against methicillin-resistant Staphylococcus aureus"}, "[2]": {"test_system": "Staphylococcus epidermidis", "assay": "Antibacterial activity against Staphylococcus epidermidis"}, "Staphylococcus aureus [3]": {"test_system": "Staphylococcus aureus", "assay": "Antibacterial activity against methicillin-sensitive Staphylococcus aureus"}, "Staphylococcus aureus [4]": {"test_system": "Staphylococcus aureus", "assay": "Antibacterial activity against methicillin-resistant Staphylococcus aureus USA300"}, "Staphylococcus aureus [5]": {"test_system": "Staphylococcus aureus", "assay": "(§1) Antibacterial activity against Staphylococcus aureus ATCC 29213 infected in C57BL6 mouse cornea assessed as decrease in conjunctival chemosis at 0.3% administered tropically 2 times on day 1, 4 times on day 2 and 2 times on day 3 starting from 6 hrs post infection measured 48 hrs post last dose by slit-lamp photography", "summary_of_the_method": "(§2)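 Mouse corneal epithelium scratched with a scalpel, then infected with 15 µl of 6×10⁶ CFU/ml S. aureus ATCC 29213. From 6 h p.i., 15 µl of PBS vehicle, 0.3% w/v peptide in PBS or 0.3% moxifloxacin was applied, 8 doses total. Outcomes were slit-lamp examination, AS-OCT corneal thickness and CFU counts of harvested corneas (mean log₁₀ CFU/tissue ± SEM).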"}, "Staphylococcus aureus [6]": {"test_system": "Staphylococcus aureus", "assay": "as §1, with “corneal infiltrates” for “conjunctival chemosis”", "summary_of_the_method": "as §2"}, "Staphylococcus aureus [7]": {"test_system": "Staphylococcus aureus", "assay": "as §1, with “mean corneal thickness” for “decrease in conjunctival chemosis”, “24” for “48”, “AS-OCT method (reference value: 151.7 +/- 12.7 micrometer)” for “slit-lamp photography”", "summary_of_the_method": "as §2"}, "Staphylococcus aureus [8]": {"test_system": "Staphylococcus aureus", "assay": "as §1, with “mean corneal thickness” for “decrease in conjunctival chemosis”, “AS-OCT method (reference value: 186.2 +/- 17.5 micrometer)” for “slit-lamp photography”", "summary_of_the_method": "as §2"}, "Staphylococcus aureus [9]": {"test_system": "Staphylococcus aureus", "assay": "Antibacterial activity against Staphylococcus aureus ATCC 29213 infected in C57BL6 mouse cornea assessed as decrease in log bacterial load/tissue at 0.3% administered tropically 2 times on day 1, 4 times on day 2 and 2 times on day 3 starting from 6 hrs post infection measured 48 hrs post last dose", "summary_of_the_method": "as §2"}, "Staphylococcus aureus [10]": {"test_system": "Staphylococcus aureus", "assay": "Antibacterial activity against methicillin-resistant Staphylococcus aureus ATCC 33591 after 24 hrs", "settings": "ATCC 33591, 24 h"}, "Staphylococcus aureus [11]": {"test_system": "Staphylococcus aureus", "assay": "Antibacterial activity against methicillin-sensitive Staphylococcus aureus after 24 hrs"}, "Staphylococcus aureus [12]": {"test_system": "Staphylococcus aureus", "assay": "Antibacterial activity against methicillin-resistant Staphylococcus aureus after 24 hrs"}, "Enterococcus faecalis [13]": {"test_system": "Enterococcus faecalis", "assay": "Antibacterial activity against vancomycin-resistant Enterococcus faecalis ATCC 700802 after 24 hrs", "settings": "ATCC 700802, 24 h"}, "Enterococcus faecalis [14]": {"test_system": "Enterococcus faecalis", "assay": "Antibacterial activity against vancomycin-resistant Enterococcus faecalis ATCC 29212 after 24 hrs", "settings": "ATCC 29212, 24 h"}, "Staphylococcus aureus [15]": {"test_system": "Staphylococcus aureus", "assay": "Antibacterial activity against methicillin-resistant Staphylococcus aureus ATCC 700699 after 24 hrs", "settings": "ATCC 700699, 24 h"}, "Staphylococcus aureus [16]": {"test_system": "Staphylococcus aureus", "assay": "Antibacterial activity against methicillin-resistant Staphylococcus aureus isolate 42412 after 24 hrs", "settings": "isolate 42412, 24 h"}, "Staphylococcus aureus [17]": {"test_system": "Staphylococcus aureus", "assay": "Antibacterial activity against methicillin-resistant Staphylococcus aureus isolate 21455 after 24 hrs", "settings": "isolate 21455, 24 h"}},
  "note": "Calls of active or inactive are those of the source. No cut-off for these calls is given here.",
  "data": [
    {"smiles": "CC[C@@H](C)[C@@H](NC(=O)[C@@H](CCC(N)=O)NC(=O)[C@H](CO)NC(=O)[C@@H](NC(=O)[C@@H](Cc1ccccc1)NC)[C@@H](C)CC)C(=O)N[C@H](C(=O)N[C@@H](CO)C(=O)N[C@H]1C(=O)N[C@@H](C)C(=O)N[C@@H](CCCCN)C(=O)N[C@@H]([C@@H](C)CC)C(=O)O[C@H]1C)[C@@H](C)CC", "values": [
      {"measurement": "MIC", "setting": "Staphylococcus aureus [1]", "value": 1, "unit": "µg/mL"},
      {"measurement": "MIC", "setting": "[2]", "value": "0.5 to 1", "unit": "µg/mL"}
    ]},
    {"smiles": "CC[C@@H](C)[C@@H](NC(=O)[C@@H](CCC(N)=O)NC(=O)[C@H](CO)NC(=O)[C@@H](NC(=O)[C@@H](Cc1ccccc1)NC)[C@@H](C)CC)C(=O)N[C@H](C(=O)N[C@@H](CO)C(=O)N[C@H]1C(=O)N[C@@H](C)C(=O)N[C@@H](CCCNC(=N)N)C(=O)N[C@@H]([C@@H](C)CC)C(=O)O[C@H]1C)[C@@H](C)CC", "values": [
      {"measurement": "MIC", "setting": "Staphylococcus aureus [3]", "value": 2, "unit": "µg/mL"},
      {"measurement": "MIC", "setting": "Staphylococcus aureus [1]", "value": 2, "unit": "µg/mL"}
    ]},
    {"smiles": "CC[C@@H](C)[C@@H](NC(=O)[C@@H](CCC(N)=O)NC(=O)[C@H](CO)NC(=O)[C@@H](NC(=O)[C@@H](Cc1ccccc1)NC)[C@@H](C)CC)C(=O)N[C@H](C(=O)N[C@@H](CO)C(=O)N[C@H]1C(=O)N[C@@H](C)C(=O)N[C@@H](CCCCNC(=N)N)C(=O)N[C@@H]([C@@H](C)CC)C(=O)O[C@H]1C)[C@@H](C)CC", "values": [
      {"measurement": "MIC", "setting": "Staphylococcus aureus [3]", "value": 1, "unit": "µg/mL"},
      {"measurement": "MIC", "setting": "[2]", "value": 1, "unit": "µg/mL"},
      {"measurement": "MIC", "setting": "Staphylococcus aureus [4]", "value": 2, "unit": "µg/mL"}
    ]},
    {"smiles": "COc1c(N2C[C@@H]3CCCN[C@@H]3C2)c(F)cc2c(=O)c(C(=O)O)cn(C3CC3)c12", "note": "[MOXIFLOXACIN]", "values": [
      {"measurement": "Activity", "setting": "Staphylococcus aureus [5]", "value": "Active"},
      {"measurement": "Activity", "setting": "Staphylococcus aureus [6]", "value": "Active"},
      {"measurement": "Activity", "setting": "Staphylococcus aureus [7]", "value": 124.2, "unit": "um"},
      {"measurement": "Activity", "setting": "Staphylococcus aureus [8]", "value": 140.3, "unit": "um"},
      {"measurement": "Activity", "setting": "Staphylococcus aureus [9]", "value": 3.7, "unit": "log10CFU"}
    ]},
    {"smiles": "CC[C@@H](C)[C@@H](NC(=O)[C@@H](CCC(N)=O)NC(=O)[C@H](CO)NC(=O)[C@@H](NC(=O)[C@@H](Cc1ccccc1)NC)[C@@H](C)CC)C(=O)N[C@H](C(=O)N[C@@H](CO)C(=O)N[C@H]1C(=O)N[C@@H](C)C(=O)N[C@@H](CC(C)C)C(=O)N[C@@H]([C@@H](C)CC)C(=O)O[C@H]1C)[C@@H](C)CC", "values": [
      {"measurement": "MIC", "setting": "Staphylococcus aureus [10]", "value": 0.25, "unit": "µg/mL"},
      {"measurement": "MIC", "setting": "Staphylococcus aureus [11]", "value": 0.063, "unit": "µg/mL"},
      {"measurement": "MIC", "setting": "Staphylococcus aureus [12]", "value": 0.25, "unit": "µg/mL"},
      {"measurement": "MIC", "setting": "Enterococcus faecalis [13]", "value": 0.25, "unit": "µg/mL"},
      {"measurement": "MIC", "setting": "Enterococcus faecalis [14]", "value": 0.25, "unit": "µg/mL"},
      {"measurement": "MIC", "setting": "Staphylococcus aureus [15]", "value": 0.25, "unit": "µg/mL"},
      {"measurement": "MIC", "setting": "Staphylococcus aureus [16]", "value": "< 0.0625", "unit": "µg/mL"},
      {"measurement": "MIC", "setting": "Staphylococcus aureus [17]", "value": "< 0.0625", "unit": "µg/mL"}
    ]},
    {"smiles": "CC[C@@H](C)[C@@H](NC(=O)[C@@H](CCC(N)=O)NC(=O)[C@H](CO)NC(=O)[C@@H](NC(=O)[C@@H](Cc1ccccc1)NC)[C@@H](C)CC)C(=O)N[C@H](C(=O)N[C@@H](CO)C(=O)N[C@H]1C(=O)N[C@@H](C)C(=O)N[C@@H](C(C)C)C(=O)N[C@@H]([C@@H](C)CC)C(=O)O[C@H]1C)[C@@H](C)CC", "values": [
      {"measurement": "MIC", "setting": "Staphylococcus aureus [11]", "value": 0.25, "unit": "µg/mL"},
      {"measurement": "MIC", "setting": "Staphylococcus aureus [12]", "value": 0.5, "unit": "µg/mL"}
    ]},
    {"smiles": "CCC(C)[C@@H]1NC(=O)[C@H](C)NC(=O)[C@H](NC(=O)[C@H](CO)NC(=O)[C@@H](NC(=O)[C@H](NC(=O)[C@@H](CCC(N)=O)NC(=O)[C@H](CO)NC(=O)[C@@H](NC(=O)[C@@H](Cc2ccccc2)NC)[C@@H](C)CC)[C@H](C)CC)[C@@H](C)CC)[C@H](C)OC(=O)[C@H]([C@@H](C)CC)NC1=O", "note": "(some centres undefined)", "values": [
      {"measurement": "MIC", "setting": "Staphylococcus aureus [11]", "value": 0.063, "unit": "µg/mL"},
      {"measurement": "MIC", "setting": "Staphylococcus aureus [12]", "value": 0.25, "unit": "µg/mL"}
    ]}
  ]
}
